Assay results: publication PMC3483416 (Archives of biochemistry and biophysics, 2012)
Read-outs that look alike come from different tables or passages of the source. Blank lines part the entries; values can stand above or below the molecule they belong to. No end group written: not given here.

Key:
full-length human BclXL = full-length human BclXL (Homo sapiens, UniProt Q07817); assay: ITC: binding of Bid_BH3 peptide to full-length BclXL at varying pH; settings: for TΔS / ΔH / ΔG: 25 °C, ± SD, n at least 3; for TΔS: TΔS=ΔH-ΔG; for ΔG: ΔG=RTlnKd
How it was run: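 20-mer BH3 peptide (human Bid residues 81–100, gravimetric concentration) at 0.5–1 mM, titrated in 25 × 10 μl injections into 50 μM full-length human BclXL at 25 °C. Buffers 50 mM acetate pH 4, phosphate pH 6, Tris pH 8 or CAPS pH 10, each with 100 mM NaCl, 1 mM EDTA and 5 mM β-mercaptoethanol. Dilution heats subtracted. Kd and ΔH from a one-site fit; TΔS = ΔH − ΔG. Proton coupling assessed from buffer ionization-enthalpy dependence. ≥3 repeats.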

[1] = target: T1, Full-length human BclXL (residues 1-233) (human, UniProt Q07817-1 1-233); assay: ITC
[2] = target: T1, Full-length human BclXL (residues 1-233); assay: ITC; remark: listed apart in the source
[3] = target: T1, Full-length human BclXL (residues 1-233); assay: ITC; remark: listed apart in the source
[4] = target: T1, Full-length human BclXL (residues 1-233); assay: ITC; remark: listed apart in the source

T1 sequence (Q07817 whole entry, the tested form may be a part): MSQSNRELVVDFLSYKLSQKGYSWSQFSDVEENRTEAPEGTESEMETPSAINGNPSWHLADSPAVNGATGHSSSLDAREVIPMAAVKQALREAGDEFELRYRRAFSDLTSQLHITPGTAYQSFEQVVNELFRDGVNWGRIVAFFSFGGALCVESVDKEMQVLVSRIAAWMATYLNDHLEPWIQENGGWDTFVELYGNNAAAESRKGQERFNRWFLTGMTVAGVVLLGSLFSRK
full-length human BclXL, sequence (Q07817 whole entry, the tested form may be a part): as above

- TΔS (full-length human BclXL; pH 4, acetate): -2.15 ± 0.03 kcal/mol
- ΔH (full-length human BclXL; pH 4, acetate): -9.09 ± 0.20 kcal/mol
- ΔG (full-length human BclXL; pH 4, acetate): -6.94 ± 0.08 kcal/mol
- optimum pH of ligand binding (full-length human BclXL; pH 4-10): optimally occurs at pH 6
- TΔS (full-length human BclXL; pH 6, phosphate): -5.48 ± 0.15 kcal/mol
- ΔH (full-length human BclXL; pH 6, phosphate): -13.66 ± 0.32 kcal/mol
- ΔG (full-length human BclXL; pH 6, phosphate): -8.17 ± 0.09 kcal/mol
- TΔS (full-length human BclXL; pH 8, Tris): -11.58 ± 0.29 kcal/mol
- ΔH (full-length human BclXL; pH 8, Tris): -18.39 ± 0.53 kcal/mol
- ΔG (full-length human BclXL; pH 8, Tris): -6.80 ± 0.04 kcal/mol
- TΔS (full-length human BclXL; pH 10, CAPS): -10.13 ± 0.31 kcal/mol
- ΔH (full-length human BclXL; pH 10, CAPS): -16.54 ± 0.47 kcal/mol
- ΔG (full-length human BclXL; pH 10, CAPS): -6.40 ± 0.02 kcal/mol
Molecule: DIIRNIARHLAQVGDSMDRS [Bid_BH3 peptide]

- Kd [1]: 10.4 µM
- dH [1]: -18.4 kcal/mol
- Kd [2]: 20.5 µM
- dH [2]: -16.5 kcal/mol
- Kd [3]: 8.3 µM
- dH [3]: -9.09 kcal/mol
- Kd [4]: 1.03 µM
- dH [4]: -13.7 kcal/mol
B1: Bid_BH3 peptide (20-mer spanning residues 81-100, the BH3 domain within human Bid) (peptide)
peptide: DIIRNIARHLAQVGDSMDRS
